E-sel inducer – induces E-selectin expression in human endothelial cells; HUVEC E-selectin immunofluorescence imaging; normalized: neutral wells 0, TNF-alpha wells 100; 260,000 tested, 0.37% active; activation, % at 7.58 µM; P16581;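 active = mean E-selectin-positive cell signal at least 10% of the positive control, reached in at least 60% of replicates, without over 20% cell loss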
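Assay system: HUVEC, human umbilical vein endothelial cells / Amount: 3,000 HUVEC/well / Controls: TNF-alpha positive control, DMSO neutral control / Compound dosing: single concentration / Medium: EGM-2 over gelatin coat / Evaluation: percent E-selectin-positive cells / Signal: immunofluorescence imaging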
Ecoli rRNA inh – inhibits bacterial ribosomal RNA function over humanized ribosomes. E. coli WT GFP vs humanized-ribosome RFP mutants, fluorescence, 24 h; stronger effect = lower value; DMSO median 0, no signal -100. GFP signal change (wild-type ribosome), % (test concentration not listed). 350,000 tested, 1.6% active. AID 720706;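 active = significant combined selectivity score with lowered wild-type GFP, culture density cut under 30%, mutant RFP and density less affected; inactive = any of these conditions unmet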
MLL AF4-AF9 inh – blocks AF4 peptide binding to human AF9; AlphaScreen, biotin-AF4 peptide binding to FLAG-AF9; inhibition, % at 10 µM; P42568; 350,000 tested, 0.47% active;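 active = every replicate reaching a set inhibition limit, whatever the replicate mean, cut at about 25% in these data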
RAD54 branch – blocks human RAD54 Holliday junction branch migration. Q92698. inhibition, % at 10.4 µM. 360,000 tested, 0.14% active. FAM/BHQ fluorescence;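 active = mean normalized replicate activity at least 40 and at least half of replicates scoring 40 or more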;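 note: inhibitors cause a drop in the FAM fluorescence signal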
GSIS activator – primary screen for activators of insulin secretion dependent on glucose, INS-1E cells, GLuc reporter luminescence; INS-1E GLuc reporter insulin secretion, 2-3 h; 370,000 tested, 0.61% active; AID 743287; activation, % at 16.6 µM;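 active = lowest replicate activation of at least 40%, so every replicate reaches that level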
RAD52 anneal inh – inhibitors of human RAD52 DNA annealing. P43351. recombinant RAD52 DNA annealing, FRET fluorescence. inhibition, % at 18.7 µM. 360,000 tested, 0.46% active. AID 651710;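 active = every replicate showing at least 50% inhibition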
Target sequence (P43351 whole entry, looked up): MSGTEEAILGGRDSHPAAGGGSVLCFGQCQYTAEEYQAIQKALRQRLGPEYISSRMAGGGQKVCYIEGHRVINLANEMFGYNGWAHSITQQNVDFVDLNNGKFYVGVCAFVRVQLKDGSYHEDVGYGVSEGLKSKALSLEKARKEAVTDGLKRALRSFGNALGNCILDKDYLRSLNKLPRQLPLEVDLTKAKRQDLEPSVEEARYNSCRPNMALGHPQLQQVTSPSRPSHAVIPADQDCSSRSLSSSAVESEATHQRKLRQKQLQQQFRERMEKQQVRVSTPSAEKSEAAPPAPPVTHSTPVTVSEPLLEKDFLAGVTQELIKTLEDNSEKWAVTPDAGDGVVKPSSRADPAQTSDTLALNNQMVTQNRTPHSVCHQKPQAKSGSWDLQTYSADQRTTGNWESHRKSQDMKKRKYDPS
A number is an active result; 0 = inactive; - = not tested or not shown. Rows were chosen to be rich in hits. Some 2.6% of all compounds tested hit in one or more screens of this group.

SMILES	E-sel inducer	Ecoli rRNA inh	MLL AF4-AF9 inh	RAD54 branch	GSIS activator	RAD52 anneal inh
COc1ccc(C#Cc2ccc([C@H]3[C@@H](CO)N4CCCCN(Cc5ccccc5F)C[C@H]34)cc2)cc1	0	0	29.1	0	0	0
CCOC(=O)C1(CCc2ccccc2)CCN(C(=O)CCn2cncn2)CC1	-	0	0	-	0	0
O=C(Cn1nc(CNc2ccc(Br)cc2)[n+]2c1CCCCC2)c1ccc([N+](=O)[O-])cc1	-	-	28	0	-	0
Cc1ccc(S(=O)(=O)N[C@H]2CC[C@H](CCn3cc(C4CCCCC4)nn3)O[C@@H]2CO)cc1	0	0	0	0	0	0
Cc1noc(C)c1S(=O)(=O)Nc1ccc2c(c1)C(=O)N([C@H](C)CO)C[C@H](C)[C@@H](CN(C)S(=O)(=O)c1c(C)noc1C)O2	-	0	-	-	0	-
CC(C)Cc1nnc(NC(=O)c2ccc(N3CCCC3=O)cc2)s1	0	0	0	0	0	0
CC1CCN(Cc2cc(=O)oc3ccc(C(C)C)cc23)CC1	0	-23	0	0	0	0
C[C@@H]1CCCCO[C@H](CN(C)Cc2ccccc2)[C@H](C)CN([C@@H](C)CO)C(=O)c2cc(NS(=O)(=O)c3ccc(Cl)cc3)ccc2O1	-	0	0	0	0	54
Cc1ccccc1CNS(=O)(=O)c1ccccc1[N+](=O)[O-]	-	-28	0	0	0	0
COc1ccc(/C=N/Nc2ccc(C(F)(F)F)cc2[N+](=O)[O-])cc1	-	-	-	-	45	-
O=C(NNC(=O)C1CCCCC1)c1ccc(Br)cc1	0	-24	0	-	0	0
CCN(CC(=O)NC1CCS(=O)(=O)C1)Cc1nc2c(Br)cc(Br)cc2c(=O)[nH]1 (stereo unspecified)	0	0	0	-	0	0
COCC(=O)Nc1ccc2c(c1)OC[C@H](C)N(C(=O)NC(C)C)C[C@H](C)[C@H](OC)CN(C)C2=O	0	0	0	0	0	0
COc1ccc(/C=C/C(=O)O)cc1Cl	0	0	42.5	0	0	0
Cc1ccc(/C=N/NC(=O)NC2CCCCC2)o1	-	0	0	-	0	0
CC(O)c1nc2ccccc2n1C/C=C/c1ccccc1 (stereo unspecified)	-	-	-	0	-	-
O=C(c1cccnc1)N1CC(=O)N2[C@H](C1)[C@H](c1ccc(/C=C/c3ccccc3)cc1)[C@@H]2CO	0	0	37	-	0	0
CNC(=O)C[C@@H]1CC[C@@H]2[C@@H](COc3ccc(NC(=O)c4ccccc4F)cc3C(=O)N2C)O1	0	0	-	0	0	-
CN(CC(=O)Nc1ccccc1C(F)(F)F)Cc1c(O)ccc2ccccc12	0	-27	0	0	0	0
COc1ccc(C#Cc2ccc([C@H]3[C@@H](CO)N4CCCCN(C)C[C@H]34)cc2)cc1	0	0	0	0	0	79.9
O=C(COC(=O)c1ccccc1NC(=O)c1ccco1)NC1CC1	-	0	0	-	0	0
COc1ccccc1CCn1cnc(-c2ccc(F)cc2F)c1CC(C)C	0	0	0	-	-	0
CCNC(=O)[C@H]1[C@H](CO)[C@H]2Cn3c(ccc(-c4ccc(F)cc4)c3=O)[C@H]2N1Cc1cc(F)ccc1F	0	0	0	0	0	0
CCOc1ccc(S(=O)(=O)N(C)c2ccc(OCC(=O)Nc3ccc4[nH]c(=O)[nH]c4c3)cc2)cc1	-	-32	-	0	0	0
O=C(COC(=O)c1ccc(Br)o1)Nc1ccc2[nH]c(=O)[nH]c2c1	27	0	0	0	0	0
O=S(=O)(c1ccccc1)N1CC2(C1)[C@H](c1ccccc1)[C@H](CO)N2CC1CCCC1	0	0	0	-	0	0

High-throughput results: PubChem, Broad Institute
